Screening data from PubChem.
An excerpt weighted towards active compounds, which were near 4.2% of everything screened.
Lipid droplet: hepatic lipid droplet formation modulation | AML12 mouse hepatocytes, oleate lipid droplets, BODIPY imaging | inhibition, % at 6.5 µM | 240,000 compounds, 0.4% hits | AID 1656;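 active = lipid droplet intensity inhibited by at least 50%, with more than 500 cells counted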
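Test system: AML12 hepatocytes (mouse); reagent: oleate loading, 100 µM; dosing: one dose, 6.5 µM compound; incubation: overnight exposure; signal: fluorescence imaging, 20x objective, two fields per well; read-out basis: % inhibition of corrected integrated BODIPY droplet signal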
CHOP UPR activ: apoptotic UPR (CHOP) activation. CHO-CHOP luciferase reporter, luminescence; percent of tunicamycin response over DMSO baseline. 330,000 compounds, 0.34% hits. activation, % at 10 µM;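 active = at 10 µM dose, activation of 40% or more, normalized to positive control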
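Assay system: CHO cells with stable CHOP pathway luciferase reporter; Buffer or medium: F12 plus 10% serum; Times: 16-18 h cell attachment, then 6 h compound exposure, 37 °C; Signal: luciferase luminescence; Read-out basis: percent activation relative to tunicamycin control; Control set: tunicamycin high control, DMSO low control.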
UPR XBP1 act: activators of adaptive arm of unfolded protein response (XBP1); AID 463104; CHO-XBP1 luciferase reporter, IRE1-XBP1 UPR activation, luminescence; percent of tunicamycin response, DMSO as zero; 330,000 compounds, 0.33% hits; activation, % at 20 µM;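 active = versus positive control, 20 µM dose yields 30% or more activation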
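Test system: CHO-XBP1 luciferase reporter cells | Buffer or medium: Serum-containing F12 medium, 10% FBS | Schedule: 6 h compound exposure at 37 °C, 5% CO2 | Detection: Steady-Glo luciferase glow luminescence, 10 min after reagent addition | Read-out basis: Activation, % of tunicamycin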
CHOP inhibitor: inhibitors of CHOP induction in ER stress response; AID 2732; 220,000 compounds, 3.8% hits; inhibition, % at 10 µM; CHO-K1 CHOP-promoter luciferase, tunicamycin-induced, 15-18 h;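 active = compounds that reduced the stress-induced luciferase reporter signal by more than about 70% of percent inhibition, limit read from the data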
TMEM16A inh: blocks the mouse calcium-activated chloride channel TMEM16A; AID 588511; Q8BHY3; normalized B-score (activity score, 25-100; higher = stronger inhibition) at 10 µM; HEK293 TMEM16A/YFP iodide influx fluorescence, ionomycin; 310,000 compounds, 1.2% hits;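 active = ratio plate-corrected score three or more library SD toward inhibition, starting fluorescence score within five deviations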;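 also: score derived from kinetic fluorescence span divided by baseline fluorescence per well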
Target sequence (Q8BHY3 whole entry, looked up): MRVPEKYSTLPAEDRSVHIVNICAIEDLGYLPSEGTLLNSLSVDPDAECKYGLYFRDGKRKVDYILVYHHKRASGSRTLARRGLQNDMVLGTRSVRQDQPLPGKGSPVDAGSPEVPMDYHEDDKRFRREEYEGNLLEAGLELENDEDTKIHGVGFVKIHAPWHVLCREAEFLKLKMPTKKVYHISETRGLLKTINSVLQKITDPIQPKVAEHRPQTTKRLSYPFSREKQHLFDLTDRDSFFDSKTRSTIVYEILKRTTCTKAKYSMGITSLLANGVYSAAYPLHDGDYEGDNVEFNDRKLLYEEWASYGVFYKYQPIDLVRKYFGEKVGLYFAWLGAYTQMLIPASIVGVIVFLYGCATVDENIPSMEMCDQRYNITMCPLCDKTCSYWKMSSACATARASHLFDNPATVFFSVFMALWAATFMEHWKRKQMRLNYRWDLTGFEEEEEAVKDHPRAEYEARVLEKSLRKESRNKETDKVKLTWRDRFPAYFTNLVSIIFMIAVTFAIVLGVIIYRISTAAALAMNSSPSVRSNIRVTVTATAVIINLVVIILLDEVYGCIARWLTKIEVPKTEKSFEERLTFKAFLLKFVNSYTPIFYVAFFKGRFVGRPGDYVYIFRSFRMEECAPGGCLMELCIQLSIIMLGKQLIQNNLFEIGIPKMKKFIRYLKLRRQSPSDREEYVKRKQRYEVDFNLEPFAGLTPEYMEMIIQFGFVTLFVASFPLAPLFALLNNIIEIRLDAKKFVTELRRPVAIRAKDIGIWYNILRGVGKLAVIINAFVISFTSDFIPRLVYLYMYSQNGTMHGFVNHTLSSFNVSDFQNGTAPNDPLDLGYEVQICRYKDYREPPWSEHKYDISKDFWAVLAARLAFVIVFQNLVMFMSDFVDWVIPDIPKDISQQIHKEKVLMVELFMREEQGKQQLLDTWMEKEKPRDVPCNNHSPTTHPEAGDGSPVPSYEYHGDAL
TMEM16A act: activates or potentiates the mouse TMEM16A chloride channel; HEK293 TMEM16A/YFP-H148Q/I152L, iodide quench fluorescence; stronger effect = lower value; B-score at 10 µM; Q8BHY3; 340,000 compounds, 0.3% hits;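 active = fluorescence-ratio B-score plate-corrected deviation score at least 3 library SD below zero, with starting fluorescence score within 5 deviations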;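 also: channel opened by trigger with iodide after compound preincubation; score built on the fluorescence ratio of max minus min over baseline; more negative score means more quench and so TMEM16A activation or potentiation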
CHOP inh conf: confirmation of CHOP induction inhibitors; shares compounds with CHOP inhibitor; CHO-CHOP promoter luciferase reporter, tunicamycin-induced, luminescence; inhibition, % at 10 µM; 2,100 compounds, 45% hits;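 active = mean of three repeat readings of reporter signal inhibition above a set limit, cut at about 70% in these data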
UPR CHOP confirm: apoptotic UPR (CHOP) activation, confirmed. shares compounds with CHOP UPR activ. CHO-CHOP cells, CHOP-luciferase reporter luminescence; percent of tunicamycin response, DMSO as zero. activation, % at 10 µM. 1,000 compounds, 64% hits. AID 463112; in the data active = activation above about 33%
A number is an active result; n = inactive; x = not tested or not shown.

SMILES	Lipid droplet	CHOP UPR activ	UPR XBP1 act	CHOP inhibitor	TMEM16A inh	TMEM16A act	CHOP inh conf	UPR CHOP confirm
COC(=O)N/N=C/c1cc(N=Nc2ccccc2)ccc1O	n	n	n	n	n	n	x	x
O=C(COC(=O)CCSc1ccccc1)Nc1ccc(F)cc1Cl	n	n	n	n	n	n	x	x
Cc1ccc(Sc2nc(-c3ccccc3)nnc2C(F)(F)F)cc1	n	40.3	n	107.3	n	n	n	119.6
CCOc1ccc(-c2n[nH]c(C)c2Oc2ccccc2OC)c(O)c1	x	n	n	n	n	n	x	x
Cn1nc(C(=O)NCC2COc3ccccc3O2)c2ccccc2c1=O (stereo not given)	x	n	n	x	x	n	x	x
CC(/C=N/NC(=O)CSc1ccccn1)=C\c1ccc(C(C)C)cc1	n	n	n	n	n	n	x	x
O=C(Nc1nc2ccccc2n1Cc1ccc(Cl)cc1)c1ccco1	x	n	n	103.2	n	n	n	x
CCCCC(=O)Nc1sc2c(c1C(=O)OCC)CCC(C=O)=C2Cl	x	62.8	33.0	116.6	n	n	n	33.3
Cc1ccc(Oc2c(C(N)=O)cc([N+](=O)[O-])cc2[N+](=O)[O-])cc1	n	64.0	n	108.0	n	n	n	n
COc1ccc(Oc2cccc(Cl)c2CNC(=O)c2ccccc2C(=O)O)cc1	n	n	n	n	n	n	x	x
CCCOc1ccc(/C=N/NC(=S)Nc2ccccc2[N+](=O)[O-])c(O)c1	n	x	x	100.6	n	x	n	x
Nc1c2nc(-c3ccccc3)[nH]c(=O)c2nc(=O)n1-c1ccccc1	n	n	n	102.7	n	n	n	x
O=C(COC(=O)c1nc(Cl)ccc1Cl)Nc1cccc(S(=O)(=O)N2CCOCC2)c1	x	x	x	x	x	n	x	x
CCn1nnnc1SCC(=O)N(C)C1CCS(=O)(=O)C1 (stereo not given)	x	n	n	x	x	x	x	x
CCc1cc(C(=O)c2ccc(OC)cc2)c(NC(=O)CCC(=O)O)s1	n	n	n	n	n	n	x	x
Cc1ccc(C)c(C(=O)Cn2ncc(Cl)c(Cl)c2=O)c1	n	86.9	n	110.7	n	n	n	67.3
CCOC(=O)COc1ccc(/C=C/[N+](=O)[O-])c(OCC(=O)OCC)c1	x	358.1	n	111.4	n	n	n	n
O=C(CCl)N1CCN2C(=O)c3ccccc3C12c1ccc(Cl)cc1 (stereo not given)	n	n	n	105.4	n	n	112.9	x
O=C1C(C2=NC(c3ccccn3)C3C(=O)N(c4ccc(OC(F)(F)F)cc4)C(=O)C23)=C(O)c2ccccc21 (stereo not given)	n	41.7	n	104.8	n	n	117.4	n
Cc1ccc(C(=O)c2c(C)oc3c2C(=O)C(=O)c2ccccc2-3)cc1	x	64.5	n	115.2	25	-17.9	n	n
COC(=O)Nc1sc2c(c1C(=O)NCc1ccco1)CCCC2	n	n	n	n	n	n	x	x
Cc1cc(C)cc(N2C(=O)CC(Sc3nnnn3-c3ccccc3)C2=O)c1 (stereo not given)	x	55.7	n	101.7	n	n	n	n
C#CC(=O)N(c1cc(OC)ccc1OC)C(C(=O)NC1CCCC1)c1cccs1 (stereo not given)	x	n	n	108.5	n	n	110.8	x
O=[N+]([O-])c1cc(S(=O)(=O)C(F)(F)F)ccc1Sc1nc2ccccc2[nH]1	n	42.9	n	107.9	n	n	123.8	n
CC1=NOC(=O)/C1=C\c1ccc(-c2cccc(Cl)c2)o1	x	115.4	n	101.9	100	n	n	189.8
SMILES	Lipid droplet	CHOP UPR activ	UPR XBP1 act	CHOP inhibitor	TMEM16A inh	TMEM16A act	CHOP inh conf	UPR CHOP confirm
CCOC(=O)c1c(C)oc2c1c(C(c1cccnc1)N1CCOCC1)c(O)c1ccccc12 (stereo not given)	x	70.5	n	107.4	n	n	n	134.3
N#Cc1cc([N+](=O)[O-])c(-n2nnc3ccccc32)c([N+](=O)[O-])c1	x	121.7	n	107.0	n	n	n	73.8
CCCCN1C(=O)C2(NNc3ccccc3O2)c2ccccc21 (stereo not given)	n	n	n	102.8	n	n	n	x
COc1ccc(N(CC(=O)N/N=C/c2ccco2)S(=O)(=O)c2ccccc2)cc1Cl	n	n	n	n	n	n	x	x
CCCCn1c(NC(=O)c2ccccc2)c(C#N)c2nc3ccccc3nc21	x	x	x	n	x	n	x	x
Cc1ccccc1NC(=O)CSc1nc(N)c(C#N)c(-c2cccs2)c1C#N	n	n	n	105.2	n	n	n	x
COc1ccc(CNC(=O)COC(=O)/C=C/c2cccc(Cl)c2)cc1	x	n	n	x	x	n	x	x
N#C/C(=C\c1ccc([N+](=O)[O-])o1)C(=O)Nc1ccc(F)cc1	n	166.0	n	108.0	n	n	106.3	156.4
O=C1c2ccccc2C(=O)c2c1ccc(C(=O)N1CCCCC1)c2NCCO	x	n	n	n	n	n	x	x
CC(=O)c1ccc(Sc2nnnn2-c2ccccc2)c([N+](=O)[O-])c1	n	n	n	n	n	n	x	x
CN(Cc1cnccn1)C(=O)C1CCC(=O)N(CCc2ccc(Cl)cc2)C1 (stereo not given)	n	n	n	x	n	n	x	x
COc1cc(/C=C(/C#N)c2nc3ccccc3[nH]2)ccc1OCC(=O)Nc1ccccc1C(C)C	x	75.6	n	107.5	n	n	116.3	63.9
CC(NC(=O)/C(C#N)=C/c1ccc(Cl)c([N+](=O)[O-])c1)c1ccccc1 (stereo not given)	n	63.4	n	105.3	n	x	94.0	n
O=C(C#Cc1ccccc1)c1cccc([N+](=O)[O-])c1	n	292.6	n	107.0	n	n	n	197.2
c1cncc(-c2cn(C[C@H]3CC[C@@H]([C@@H]4CC[C@H](Cn5cc(-c6cccnc6)nn5)O4)O3)nn2)c1	n	n	n	x	n	n	x	x
O=C(/C=C/c1ccc(-c2ccccc2)o1)c1ccccc1	n	92.9	n	97.6	n	n	n	n
C[C@@H]1NS(=O)(=O)[C@H]2C[C@@H]3C=C[C@]2(O3)[C@H]1OC(=O)Nc1ccc(C(F)(F)F)cc1[N+](=O)[O-]	x	n	n	x	x	n	x	x
COc1cccc(C(=O)NCC(=O)N2CCN(c3ccc(C(F)(F)F)cn3)CC2)c1	x	n	n	x	x	n	x	x
CC1(C)CC(=O)C(=Cc2cn(-c3ccccc3)nc2-c2ccc(Cl)cc2)C(=O)C1	x	288.2	n	104.7	n	n	n	220.6
